# Assay results published in ChEMBL document CHEMBL2176900, “Design and synthesis of a novel series of bicyclic heterocycles as potent γ-secretase modulators” (J Med Chem, 2012).
# Assays:
# [1] = test system: Rattus norvegicus; assay: Antialzheimer activity in Sprague-Dawley rat assessed as amyloid beta 37 level in brain at 10 mg/kg, po at 7 hrs by ELISA relative to control; format: functional
# Outline: (§1)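 Male Sprague-Dawley rats (180-220 g), fasted overnight, were given 10 mg/kg by gastric intubation as a 5 mg/mL suspension in 0.5% methocellulose. At 2, 4, 7 and 25 h, 50 μL CSF was taken from the cisterna magna under isoflurane, then brain was collected. Aβ37/38/40/42 were measured by MesoScale Discovery sandwich immunoassays. Results are mean % change versus T = 0 h, n = 5.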
# [2] = test system: Rattus norvegicus; assay: Antialzheimer activity in Sprague-Dawley rat assessed as amyloid beta 37 level in brain at 10 mg/kg, po at 4 hrs by ELISA relative to control; format: functional; outline: as §1
# [3] = Drug uptake in CD1 mouse brain at 10 mg/kg, po at 8 hrs by LC-MS/MS analysis; format: ADME, organism-based; design: dose 10 mg/kg, route oral; details: read-out: Drug uptake
# Outline: (§2)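 Overnight-fasted male CD1 mice received one oral dose (10 or 30 mg/kg) in 20% Captisol. After sacrifice, the left brain hemisphere was stored at −18 °C. Compound level was quantified by a qualified LC-MS/MS method, alongside EDTA plasma spun at 1900g, 4 °C. n = 4 per time point.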
# [4] = Plasma concentration in CD1 mouse at 10 mg/kg, po at 24 hrs by LC-MS/MS analysis; format: ADME, organism-based; design: dose 10 mg/kg, route oral
# Outline: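 Mice received a single 10 or 30 mg/kg oral dose. Plasma was sampled at several time points up to 48 h, with EDTA plasma obtained by centrifugation at 1900g, 10 min, 4 °C. Compound was quantified by LC-MS/MS, n = 4.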
# [5] = test system: Mus musculus; assay: Inhibition of gamma-secretase in CD1 mouse assessed as total amyloid beta level in brain at 10 mg/kg, po at 24 hrs by ELISA relative to control; format: functional; design: scale not given: the % may be the effect or the level left
# Outline: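 Fasted male CD1 SPF mice were dosed orally at 10 or 30 mg/kg in 20% Captisol. Right hemisphere was homogenized in 0.4% DEA/50 mM NaCl and the high-speed supernatant neutralized. Aβtotal ELISA used N-terminal JRF/rAβ/2 capture, biotinylated 4G8 and streptavidin-peroxidase, then a fluorogenic substrate (ex 320/em 420 nm). Standards spanned 10000–0.3 pg/mL. Values are % change vs T = 0 h, n = 4.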
# [6] = test system: Mus musculus; assay: Antialzheimer activity in CD1 mouse assessed as amyloid beta 42 level in brain at 10 mg/kg, po at 24 hrs by ELISA relative to control; format: functional
# Outline: (§3)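 Male CD1 SPF mice, fasted overnight, got a single oral dose of 10 or 30 mg/kg. At each time point the right brain hemisphere was homogenized in 0.4% DEA/50 mM NaCl with protease inhibitors and spun at 221300g for 50 min. The supernatant was neutralized with Tris-HCl pH 6.8. Aβ38 or Aβ42 was read by sandwich ELISA with a fluorogenic peroxidase substrate (ex 320/em 420 nm). Results are mean % change versus T = 0 h, n = 4.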
# [7] = test system: Mus musculus; assay: Antialzheimer activity in CD1 mouse assessed as amyloid beta 42 level in brain at 10 mg/kg, po at 8 hrs by ELISA relative to control; format: functional; outline: as §3
# [8] = test system: Mus musculus; assay: Antialzheimer activity in CD1 mouse assessed as amyloid beta 42 level in brain at 10 mg/kg, po at 4 hrs by ELISA relative to control; format: functional; outline: as §3
# [9] = test system: Mus musculus; assay: Antialzheimer activity in CD1 mouse assessed as amyloid beta 38 level in brain at 30 mg/kg, po at 24 hrs by ELISA relative to control; format: functional; outline: as §3
# [10] = test system: Mus musculus; assay: Antialzheimer activity in CD1 mouse assessed as amyloid beta 38 level in brain at 10 mg/kg, po at 8 hrs by ELISA relative to control; format: functional; outline: as §3
# [11] = test system: MDR1; assay: Apparent permeability from apical to basal side of pig LLCPK1 cells expressing MDR1; format: ADME, cell-based, Sus scrofa; details: LLC-PK1
# [12] = target: Cytochrome P450 3A4 (Homo sapiens, UniProt P08684); assay: Inhibition of CYP3A4 in human liver microsomes using testosterone as substrate; format: ADME, Microsome
# Sequence of Cytochrome P450 3A4 (P08684 whole entry): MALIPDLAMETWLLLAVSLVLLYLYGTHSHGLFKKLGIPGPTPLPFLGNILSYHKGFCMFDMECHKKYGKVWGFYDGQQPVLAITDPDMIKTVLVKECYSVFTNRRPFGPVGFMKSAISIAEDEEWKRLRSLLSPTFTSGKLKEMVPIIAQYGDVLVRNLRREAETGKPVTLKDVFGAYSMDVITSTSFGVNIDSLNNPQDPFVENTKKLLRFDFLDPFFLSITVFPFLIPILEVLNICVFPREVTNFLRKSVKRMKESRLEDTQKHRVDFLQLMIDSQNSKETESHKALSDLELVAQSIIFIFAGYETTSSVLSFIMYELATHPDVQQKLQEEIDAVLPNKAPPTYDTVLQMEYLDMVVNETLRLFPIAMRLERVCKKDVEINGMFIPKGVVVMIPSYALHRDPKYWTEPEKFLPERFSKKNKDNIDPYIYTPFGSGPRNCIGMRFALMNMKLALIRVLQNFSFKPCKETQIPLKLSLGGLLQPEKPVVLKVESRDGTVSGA
# [13] = Drug metabolism in human liver microsomes at 1 uM after 15 mins by ion-trap mass spectrophotometry; format: ADME, Microsome; details: read-out: Drug metabolism
# [14] = Plasma concentration in CD1 mouse at 30 mg/kg, po at 4 hrs by LC-MS/MS analysis; format: ADME, organism-based; design: dose 30 mg/kg, route oral
# Outline: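 Single oral dose to overnight-fasted male CD1 mice in 20% Captisol suspension. Plasma was taken at 4 h by decapitation into EDTA tubes and spun at 1900g for 10 min at 4 °C. Compound was measured by a qualified LC-MS/MS method. Values are geometric means of at least four runs.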
# [15] = test system: Brain; assay: Drug uptake in CD1 mouse brain at 10 mg/kg, po at 48 hrs by LC-MS/MS analysis; format: ADME, organism-based; design: dose 10 mg/kg, route oral; details: in vivo, BLD = below limit of detection; outline: as §2
# [16] = Drug uptake in Sprague-Dawley rat brain at 10 mg/kg, po at 7 hrs by LC-MS/MS analysis; format: ADME, organism-based; design: dose 10 mg/kg, route oral; details: read-out: Drug uptake
# Outline: (§4)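 Overnight-fasted male Sprague–Dawley rats (180–220 g) were dosed 10 mg/kg by gastric intubation of a 5 mg/mL suspension in 0.5% methocellulose. Rats were anesthetized with isoflurane, CSF was taken from the cisterna magna, then they were decapitated. Brain compound levels were measured as in the mouse assay. n = 5.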
# [17] = Drug uptake in Sprague-Dawley rat brain at 10 mg/kg, po at 4 hrs by LC-MS/MS analysis; format: ADME, organism-based; design: dose 10 mg/kg, route oral; details: read-out: Drug uptake; outline: as §4
# [18] = Plasma concentration in Sprague-Dawley rat at 10 mg/kg, po at 4 hrs by LC-MS/MS analysis; format: ADME, organism-based; design: dose 10 mg/kg, route oral
# Outline: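 Overnight-fasted male Sprague-Dawley rats (180–220 g) were given 10 mg/kg by gastric intubation of a 5 mg/mL suspension in 0.5% methocellulose. Blood was collected after decapitation at 2, 4, 7 and 25 h under isoflurane anaesthesia. Plasma compound was measured as in the mouse assay, n = 5.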
# [19] = test system: Rattus norvegicus; assay: Antialzheimer activity in Sprague-Dawley rat assessed as amyloid beta 42 level in CSF at 10 mg/kg, po at 4 hrs by ELISA relative to control; format: functional; outline: as §1
# [20] = test system: Rattus norvegicus; assay: Antialzheimer activity in Sprague-Dawley rat assessed as amyloid beta 40 level in brain at 10 mg/kg, po at 25 hrs by ELISA relative to control; format: functional; outline: as §1
# [21] = test system: Rattus norvegicus; assay: Antialzheimer activity in Sprague-Dawley rat assessed as amyloid beta 40 level in brain at 10 mg/kg, po at 4 hrs by ELISA relative to control; format: functional; outline: as §1
# [22] = test system: Rattus norvegicus; assay: Antialzheimer activity in Sprague-Dawley rat assessed as amyloid beta 40 level in brain at 10 mg/kg, po at 2 hrs by ELISA relative to control; format: functional; outline: as §1
# [23] = test system: Canis familiaris; assay: Antialzheimer activity in beagle dog assessed as amyloid beta 38 level in cerebrospinal fluid at 20 mg/kg, po at 4 hrs by ELISA relative to control
# [24] = test system: Canis familiaris; assay: Antialzheimer activity in beagle dog assessed as amyloid beta 40 level in cerebrospinal fluid at 20 mg/kg, po at 24 hrs by ELISA relative to control
compound,measurement,setting,value
COc1nc(Nc2cccc3c2nc(-c2ccc(F)cc2)n3C)ccc1-n1cnc(C)c1,Activity,[1],620%
same,Activity,[2],506%
same,concentration at 8 h,[3],1900 nM
same,concentration at 24 h,[4],4 nM
same,Activity,[5],94%
same,Activity,[6],94%
same,Activity,[7],50%
same,Activity,[8],49%
same,Activity,[9],101%
same,Activity,[10],124%
same,Papp A→B,[11],8 ×10⁻⁶ cm/s
same,IC50,[12],2900 nM
same,"metabolised at 0.25 h, 1 µM",[13],6%
same,concentration at 4 h,[14],19500 nM
same,Drug uptake,[15],BLD
same,concentration at 7 h,[16],2000 nM
same,concentration at 4 h,[17],2200 nM
same,concentration at 4 h,[18],4400 nM
same,Activity,[19],66%
same,Activity,[20],107%
same,Activity,[21],64%
same,Activity,[22],77%
same,Activity,[23],134%
same,Activity,[24],113%
